Source: the M2OR odorant receptor database

Key:
Conditions in all cases: stereoisomer not certain
[1] = target: T1, UniProt Q8VG27
T1 sequence (whole entry): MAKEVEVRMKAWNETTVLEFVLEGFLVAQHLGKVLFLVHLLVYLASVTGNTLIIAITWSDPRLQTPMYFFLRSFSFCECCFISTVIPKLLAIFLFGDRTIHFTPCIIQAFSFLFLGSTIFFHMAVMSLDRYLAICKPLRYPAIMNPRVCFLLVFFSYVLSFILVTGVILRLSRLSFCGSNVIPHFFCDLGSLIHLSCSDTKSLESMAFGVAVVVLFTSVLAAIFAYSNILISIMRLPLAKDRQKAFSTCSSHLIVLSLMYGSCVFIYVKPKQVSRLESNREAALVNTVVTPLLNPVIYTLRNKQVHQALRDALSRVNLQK
Procedure, shortened: (§1)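 Transient luciferase assays in mammalian cell lines were common, though methods varied by source. The values come from published papers and their supplementary material, with extra details from the original authors when needed. Responsive refers to a measured signal the original authors judged statistically different from baseline, and non-responsive (inactive) to the remainder.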

[2] = target: UniProt Q8VG28
Chain of UniProt Q8VG28 (Q8VG28 as listed by the source): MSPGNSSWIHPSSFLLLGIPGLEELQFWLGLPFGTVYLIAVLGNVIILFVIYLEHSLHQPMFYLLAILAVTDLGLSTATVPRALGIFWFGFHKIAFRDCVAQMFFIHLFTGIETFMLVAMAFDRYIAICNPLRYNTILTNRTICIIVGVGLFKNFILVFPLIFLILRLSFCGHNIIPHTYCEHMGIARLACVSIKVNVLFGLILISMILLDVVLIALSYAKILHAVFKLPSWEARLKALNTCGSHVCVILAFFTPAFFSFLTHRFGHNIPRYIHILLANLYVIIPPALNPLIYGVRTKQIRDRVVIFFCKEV
Procedure, shortened: as §1

[3] = target: T2, UniProt Q8VG49
T2 sequence (whole entry): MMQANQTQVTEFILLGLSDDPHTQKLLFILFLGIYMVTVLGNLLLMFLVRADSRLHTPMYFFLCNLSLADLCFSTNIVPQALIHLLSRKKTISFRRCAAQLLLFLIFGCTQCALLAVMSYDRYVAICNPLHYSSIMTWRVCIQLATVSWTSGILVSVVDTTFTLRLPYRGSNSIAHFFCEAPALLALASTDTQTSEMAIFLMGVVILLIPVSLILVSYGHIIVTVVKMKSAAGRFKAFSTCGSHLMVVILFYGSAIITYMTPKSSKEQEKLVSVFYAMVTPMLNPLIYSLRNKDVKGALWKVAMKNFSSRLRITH
Procedure, shortened: as §1

[4] = target: T3, UniProt Q8VG53
T3 sequence (whole entry): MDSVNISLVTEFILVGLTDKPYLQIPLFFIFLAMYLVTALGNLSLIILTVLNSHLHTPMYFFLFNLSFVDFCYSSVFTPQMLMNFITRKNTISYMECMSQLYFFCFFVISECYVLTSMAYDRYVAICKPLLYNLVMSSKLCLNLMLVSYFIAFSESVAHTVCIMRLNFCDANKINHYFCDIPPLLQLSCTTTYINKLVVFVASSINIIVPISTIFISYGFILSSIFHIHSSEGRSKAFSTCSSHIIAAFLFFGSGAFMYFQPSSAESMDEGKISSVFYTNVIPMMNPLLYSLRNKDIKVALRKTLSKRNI
Procedure, shortened: as §1

[5] = target: T4, UniProt Q8VG64
T4 sequence (whole entry): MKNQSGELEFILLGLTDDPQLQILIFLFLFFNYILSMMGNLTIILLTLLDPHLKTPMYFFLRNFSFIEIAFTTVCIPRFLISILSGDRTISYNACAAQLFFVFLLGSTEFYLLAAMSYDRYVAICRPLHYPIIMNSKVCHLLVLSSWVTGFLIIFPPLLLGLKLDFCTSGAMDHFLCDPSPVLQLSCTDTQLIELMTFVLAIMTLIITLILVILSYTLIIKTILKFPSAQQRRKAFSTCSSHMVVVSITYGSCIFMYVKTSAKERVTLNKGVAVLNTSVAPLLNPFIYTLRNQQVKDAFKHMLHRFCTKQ
Procedure, shortened: as §1

[6] = target: T5, UniProt Q8VG77
T5 sequence (whole entry): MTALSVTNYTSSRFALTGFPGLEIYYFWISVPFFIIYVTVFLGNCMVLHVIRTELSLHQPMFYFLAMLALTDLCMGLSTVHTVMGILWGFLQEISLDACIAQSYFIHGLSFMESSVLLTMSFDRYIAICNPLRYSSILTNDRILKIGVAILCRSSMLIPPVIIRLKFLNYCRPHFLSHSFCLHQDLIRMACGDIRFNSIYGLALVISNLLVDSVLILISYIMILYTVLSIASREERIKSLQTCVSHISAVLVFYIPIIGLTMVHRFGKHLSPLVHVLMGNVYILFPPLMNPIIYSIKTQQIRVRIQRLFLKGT
Procedure, shortened: as §1

[7] = target: T6, UniProt Q8VG96
T6 sequence (whole entry): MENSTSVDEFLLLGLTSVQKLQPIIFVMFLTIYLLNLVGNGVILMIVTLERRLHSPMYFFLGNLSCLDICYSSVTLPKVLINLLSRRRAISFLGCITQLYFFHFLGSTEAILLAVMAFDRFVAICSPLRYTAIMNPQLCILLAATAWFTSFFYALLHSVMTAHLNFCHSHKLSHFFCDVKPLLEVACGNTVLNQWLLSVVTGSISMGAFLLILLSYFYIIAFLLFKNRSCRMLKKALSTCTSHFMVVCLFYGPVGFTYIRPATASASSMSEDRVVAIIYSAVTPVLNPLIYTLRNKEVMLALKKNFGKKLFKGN
Procedure, shortened: as §1

[8] = target: T7, UniProt Q8VGB9
T7 sequence (whole entry): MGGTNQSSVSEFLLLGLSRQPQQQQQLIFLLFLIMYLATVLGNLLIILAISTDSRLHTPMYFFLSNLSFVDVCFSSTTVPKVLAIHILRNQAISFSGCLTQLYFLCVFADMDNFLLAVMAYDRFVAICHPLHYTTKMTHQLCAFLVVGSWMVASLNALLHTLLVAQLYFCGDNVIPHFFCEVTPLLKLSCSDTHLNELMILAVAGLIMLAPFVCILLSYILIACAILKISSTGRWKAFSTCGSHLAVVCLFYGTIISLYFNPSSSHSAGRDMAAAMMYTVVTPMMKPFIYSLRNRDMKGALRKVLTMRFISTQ
Procedure, shortened: as §1

[9] = target: T8, UniProt Q8VGC6
T8 sequence (whole entry): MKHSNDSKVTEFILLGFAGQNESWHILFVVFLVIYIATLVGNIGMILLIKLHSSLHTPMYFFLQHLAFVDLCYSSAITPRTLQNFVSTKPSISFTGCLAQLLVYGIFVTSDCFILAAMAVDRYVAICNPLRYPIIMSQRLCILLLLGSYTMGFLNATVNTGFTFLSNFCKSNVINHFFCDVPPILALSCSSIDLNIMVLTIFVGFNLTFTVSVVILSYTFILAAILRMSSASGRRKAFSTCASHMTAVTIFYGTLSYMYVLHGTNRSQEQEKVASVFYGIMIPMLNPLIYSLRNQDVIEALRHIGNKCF
Procedure, shortened: as §1

[10] = target: T9, UniProt Q8VGD7
T9 sequence (whole entry): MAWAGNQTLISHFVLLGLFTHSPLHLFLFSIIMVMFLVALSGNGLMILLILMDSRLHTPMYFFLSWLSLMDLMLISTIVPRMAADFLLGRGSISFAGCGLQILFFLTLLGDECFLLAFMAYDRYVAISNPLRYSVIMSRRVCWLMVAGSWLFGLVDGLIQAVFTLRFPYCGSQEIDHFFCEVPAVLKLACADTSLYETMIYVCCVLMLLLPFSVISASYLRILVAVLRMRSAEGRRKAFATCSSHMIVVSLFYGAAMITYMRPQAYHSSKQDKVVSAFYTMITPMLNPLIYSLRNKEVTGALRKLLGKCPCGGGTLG
Procedure, shortened: as §1

[11] = target: T10, UniProt Q8VGH1
T10 sequence (whole entry): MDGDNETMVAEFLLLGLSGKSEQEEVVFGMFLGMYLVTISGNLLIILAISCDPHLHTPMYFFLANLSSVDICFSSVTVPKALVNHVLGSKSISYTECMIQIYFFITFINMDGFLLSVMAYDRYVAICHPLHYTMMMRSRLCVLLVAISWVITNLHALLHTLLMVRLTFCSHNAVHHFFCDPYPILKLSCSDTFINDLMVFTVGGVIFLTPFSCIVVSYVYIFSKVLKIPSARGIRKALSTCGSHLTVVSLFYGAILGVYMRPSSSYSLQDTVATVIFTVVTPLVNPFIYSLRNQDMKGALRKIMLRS
Procedure, shortened: as §1

[12] = target: T11, UniProt Q8VGJ1
T11 sequence (whole entry): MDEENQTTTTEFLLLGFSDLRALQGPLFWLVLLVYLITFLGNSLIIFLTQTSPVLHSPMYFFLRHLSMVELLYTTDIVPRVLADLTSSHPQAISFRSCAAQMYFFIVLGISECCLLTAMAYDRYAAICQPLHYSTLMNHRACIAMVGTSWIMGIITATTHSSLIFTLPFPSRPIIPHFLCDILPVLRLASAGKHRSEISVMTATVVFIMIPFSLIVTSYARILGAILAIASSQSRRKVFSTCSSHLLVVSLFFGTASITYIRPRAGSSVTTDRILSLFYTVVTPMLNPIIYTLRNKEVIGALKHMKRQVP
Procedure, shortened: as §1

[13] = target: T12, UniProt Q8VGJ3
T12 sequence (whole entry): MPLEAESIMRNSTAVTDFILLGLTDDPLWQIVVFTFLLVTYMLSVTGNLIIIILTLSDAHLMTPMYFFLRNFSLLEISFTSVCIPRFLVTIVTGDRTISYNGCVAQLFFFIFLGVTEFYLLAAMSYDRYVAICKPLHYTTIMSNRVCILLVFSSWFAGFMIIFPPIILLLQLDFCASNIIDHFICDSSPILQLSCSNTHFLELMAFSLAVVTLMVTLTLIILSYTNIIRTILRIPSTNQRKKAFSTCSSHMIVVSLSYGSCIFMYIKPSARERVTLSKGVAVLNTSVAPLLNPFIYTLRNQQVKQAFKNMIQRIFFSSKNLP
Procedure, shortened: as §1

[14] = target: T13, UniProt Q8VGJ5
T13 sequence (whole entry): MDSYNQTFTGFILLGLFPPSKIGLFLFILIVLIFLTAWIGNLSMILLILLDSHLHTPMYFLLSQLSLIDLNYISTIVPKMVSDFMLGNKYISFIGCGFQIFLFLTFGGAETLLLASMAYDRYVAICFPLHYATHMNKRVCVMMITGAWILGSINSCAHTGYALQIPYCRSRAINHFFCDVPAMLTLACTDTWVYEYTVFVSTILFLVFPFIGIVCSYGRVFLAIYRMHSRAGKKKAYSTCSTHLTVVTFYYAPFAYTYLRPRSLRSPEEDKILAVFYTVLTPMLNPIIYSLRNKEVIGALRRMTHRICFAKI
Procedure, shortened: as §1

[15] = target: T14, UniProt Q8VGL0
T14 sequence (whole entry): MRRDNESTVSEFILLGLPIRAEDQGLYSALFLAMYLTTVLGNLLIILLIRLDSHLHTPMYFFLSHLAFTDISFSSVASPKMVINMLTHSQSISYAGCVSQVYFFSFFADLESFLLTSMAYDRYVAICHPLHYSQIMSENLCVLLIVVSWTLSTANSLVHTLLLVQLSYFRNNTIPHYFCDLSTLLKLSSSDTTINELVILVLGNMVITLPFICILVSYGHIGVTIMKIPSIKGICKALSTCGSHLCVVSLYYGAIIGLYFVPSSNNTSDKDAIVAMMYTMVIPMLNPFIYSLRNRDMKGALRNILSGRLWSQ
Procedure, shortened: as §1

[16] = target: T15, UniProt Q8VGL7
T15 sequence (whole entry): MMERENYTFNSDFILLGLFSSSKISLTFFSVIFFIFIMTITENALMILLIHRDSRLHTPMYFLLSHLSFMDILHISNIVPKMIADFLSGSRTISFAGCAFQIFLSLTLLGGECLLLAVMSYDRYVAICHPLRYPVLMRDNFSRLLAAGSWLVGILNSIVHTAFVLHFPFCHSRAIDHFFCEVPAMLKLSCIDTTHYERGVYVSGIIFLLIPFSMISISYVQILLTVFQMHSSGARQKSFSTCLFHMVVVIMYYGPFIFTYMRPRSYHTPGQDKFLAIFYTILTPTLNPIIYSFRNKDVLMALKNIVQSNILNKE
Procedure, shortened: as §1

[17] = target: UniProt Q8VGE3
Chain of UniProt Q8VGE3 (Q8VGE3 as listed by the source): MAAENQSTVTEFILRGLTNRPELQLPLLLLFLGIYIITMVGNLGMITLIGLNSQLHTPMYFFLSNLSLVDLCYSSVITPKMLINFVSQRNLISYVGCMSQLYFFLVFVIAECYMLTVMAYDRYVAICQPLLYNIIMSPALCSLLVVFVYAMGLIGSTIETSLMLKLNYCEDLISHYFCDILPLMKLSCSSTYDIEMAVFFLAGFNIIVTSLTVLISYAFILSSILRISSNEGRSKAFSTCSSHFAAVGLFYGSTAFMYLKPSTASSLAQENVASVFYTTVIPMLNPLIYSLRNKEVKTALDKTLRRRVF
Procedure, shortened: as §1

[18] = target: UniProt Q8VGK6
Chain of UniProt Q8VGK6 (Q8VGK6 as listed by the source): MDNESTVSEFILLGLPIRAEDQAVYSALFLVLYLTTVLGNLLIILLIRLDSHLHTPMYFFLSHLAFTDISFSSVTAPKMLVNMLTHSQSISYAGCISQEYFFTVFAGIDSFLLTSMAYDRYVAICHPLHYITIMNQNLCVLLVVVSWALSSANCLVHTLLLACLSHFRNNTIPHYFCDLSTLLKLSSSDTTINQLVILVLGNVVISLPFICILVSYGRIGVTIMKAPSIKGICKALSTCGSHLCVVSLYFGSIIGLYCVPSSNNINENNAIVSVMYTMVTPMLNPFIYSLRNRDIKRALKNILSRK
Procedure, shortened: as §1
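Note: active if original authors judged signal statistically different from baseline.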

Row | SMILES | odorant receptor agonist call [1] | odorant receptor agonist call [2] | odorant receptor agonist call [3] | odorant receptor agonist call [4] | odorant receptor agonist call [5] | odorant receptor agonist call [6] | odorant receptor agonist call [7] | odorant receptor agonist call [8] | odorant receptor agonist call [9] | odorant receptor agonist call [10] | odorant receptor agonist call [11] | odorant receptor agonist call [12] | odorant receptor agonist call [13] | odorant receptor agonist call [14] | odorant receptor agonist call [15] | odorant receptor agonist call [16] | odorant receptor agonist call [17] | odorant receptor agonist call [18]
1 | CCCCCCCCCC(=O)[O-].[H+] | active | active | active | inactive | inactive | inactive | inactive | inactive | active | inactive | inactive | inactive | inactive | inactive | inactive | inactive |  | 
2 | CCCCCC(=O)CC | inactive |  | inactive | inactive | inactive | inactive | inactive | inactive | active | inactive | inactive | inactive | inactive | active | inactive | inactive |  | 
3 | CC(=O)Oc1ccccc1 | inactive |  | inactive | inactive | inactive | inactive | active | inactive | active | inactive | inactive | inactive | inactive | inactive | inactive | inactive |  | 
4 | CC(C)=CCCC(C)=CCO | inactive |  | inactive | inactive | inactive | inactive | inactive | inactive | active | inactive | inactive | inactive | inactive | inactive | inactive | inactive |  | 
5 | CCCCCCCC(C)=O | inactive |  | inactive | inactive | inactive | inactive | inactive | inactive | active | inactive | inactive | inactive | inactive | inactive | inactive | inactive |  | 
6 | O=C1CCOc2ccccc21 | inactive |  | inactive | inactive | inactive | inactive | inactive | inactive | inactive | active | active | inactive | inactive | active | inactive | active | active | active
7 | CCCCCCCO | inactive | inactive | inactive | inactive | inactive | inactive | inactive | inactive | active | inactive | inactive | inactive | inactive | active | inactive | inactive |  | 
8 | CCCCCCCCCS | inactive |  | active | inactive | inactive | inactive | inactive | inactive | active | inactive | inactive | inactive | inactive | inactive | inactive | inactive |  | 
9 | O=C(c1ccccc1)c1ccccc1 | inactive |  | inactive | inactive | inactive | inactive | inactive | inactive | inactive | inactive | inactive | active | inactive | inactive | inactive | inactive |  | 
